Measured values from ChEMBL document CHEMBL5346890, “Elevated labile iron in castration-resistant prostate cancer is targetable with ferrous iron-activatable antiandrogen therapy” (Eur J Med Chem, 2023).
Active and inactive are the calls of the source. The rule behind the calls is not given here.

Assays:
PC-3 = assay: Antiproliferative activity against androgen receptor negative human PC-3 cells assessed as reduction in cell growth at 5 uM measured upto 6 days by CellTiter-Glo assay; format: functional, cell-based; conditions: time <= 6.0 day
How it was run: (§1)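 Cells were seeded at 20,000/well, four replicates per condition, in complete medium with 0.1% DMSO. Compound was added 24 h after seeding at a single concentration of 5 μM (0.2% final DMSO). Viability was read by CellTiter-Glo luminescence (10 min, room temperature, in HBSS) at timepoints up to 144 h (6 days).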

[1] = Metabolic stability in mouse liver microsomes assessed as half life measured upto 60 mins in presence of NADPH by LC/MS/MS analysis; format: ADME, Microsome; conditions: 1 h
[2] = Metabolic stability in mouse liver microsomes assessed as intrinsic clearance measured upto 60 mins in presence of NADPH by LC/MS/MS analysis; format: ADME, Microsome; conditions: 1 h
[3] = AUClast in NSG mouse at 10 mg/kg, ip; format: ADME, organism-based; design: dose 10 mg/kg, route ip; conditions: in vivo
How it was run: (§2)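 Healthy NSG mice got a single 10 mg/kg intraperitoneal dose. Plasma concentrations of conjugate and released payload were measured over time, with n = 9 or n = 6 mice depending on conjugate. Tmax, Cmax and AUClast (hr•ng/mL) were derived from the plasma profiles.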

[4] = Cmax in NSG mouse at 10 mg/kg, ip; format: ADME, organism-based; design: dose 10 mg/kg, route ip; conditions: in vivo; how it was run: as §2
[5] = Kinetic solubility of compound at pH 7.4 by shake flask assay; format: physicochemical; conditions: buffer
How it was run: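 Kinetic solubility of DMSO solutions in phosphate-buffered saline, pH 7.4, by automated miniaturized shake-flask method. Quantitation was by chemiluminescent nitrogen detection.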

LNCaP/AR [6] = assay: Antiproliferative activity against human LNCaP/AR cells assessed as reduction in cell growth at 5 uM measured upto 6 days by CellTiter-Glo assay; format: functional, cell-based; conditions: time <= 6.0 day
[7] = Tmax in NSG mouse at 10 mg/kg, ip; format: ADME, organism-based; conditions: in vivo; how it was run: as §2
LNCaP [8] = assay: Reduction in KLK2 gene expression in human LNCaP cells at 5 uM incubated for 48 hrs by qRT-PCR analysis; format: functional, cell-based
How it was run: (§3)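 Cells were plated in triplicate per condition; drug (0.1% final DMSO) was added after 24 h and left for 48 h. RNA was extracted and 2 μg reverse-transcribed. cDNA was diluted 1:50 and amplified by qPCR with 400 nM primers.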

LNCaP C4-2B = assay: Antiproliferative activity against androgen receptor positive human LNCaP C4-2B cells assessed as reduction in cell growth at 5 uM measured upto 6 days by CellTiter-Glo assay; format: functional, cell-based; conditions: time <= 6.0 day; how it was run: as §1
LNCaP [9] = assay: Reduction in KLK3 gene expression in human LNCaP cells at 5 uM incubated for 48 hrs by qRT-PCR analysis; format: functional, cell-based; how it was run: as §3
[10] = Drug concentration in NSG mouse brain at 10 mg/kg, ip measured after 2 hrs; format: ADME, organism-based; conditions: read-out: Drug uptake
How it was run: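 Healthy NSG mice were given a single 10 mg/kg intraperitoneal injection. Brains were collected at set timepoints, including 2 h post-dose. Both the intact conjugate and its released antiandrogen payload were measured in brain tissue, with concentrations expressed as ng/g.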

LNCaP/AR [11] = assay: Antiproliferative activity against human LNCaP/AR cells assessed as reduction in cell growth measured after 3 days by CellTiter-Glo assay; format: functional, cell-based; conditions: dose 0.1-25 µM, time 3.0 day
How it was run: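 LNCaP-AR cells (AR-overexpressing) were seeded at 20,000/well, four replicates, in 0.1% DMSO complete medium. Drug was added 24 h later across 0.1–25 μM (0.2% final DMSO) for three days. Viability was measured by CellTiter-Glo luminescence after 10 min at room temperature.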

[12] = Metabolic stability in human liver microsomes assessed as half life measured upto 60 mins in presence of NADPH by LC/MS/MS analysis; format: ADME, Microsome; conditions: 1 h
How it was run: (§4)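 Human liver microsomes at 0.5 mg/mL protein with 1 mM NADPH, sampled at 0, 15, 30 and 60 min, N = 1. Parent disappearance was followed by LC/MS/MS with verapamil as control. CLint = ln(2)*1000/T1/2/protein concentration (mg/mL).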

[13] = Metabolic stability in human liver microsomes assessed as intrinsic clearance measured upto 60 mins in presence of NADPH by LC/MS/MS analysis; format: ADME, Microsome; conditions: 1 h; how it was run: as §4

concentration at 2 h [10] [ng/g] | Structure (SMILES) | Activity (PC-3) | t1/2 [1] [min] | CLH [2] [µL/min/mg] | AUC(0-t) [3] [µg·h/mL] | Cmax [4] [ng/mL] | Kinetic_solubility [5] [µM] | Activity (LNCaP/AR [6]) | Tmax [7] [min] | Activity (LNCaP [8]) | Activity (LNCaP C4-2B) | Activity (LNCaP [9]) | Activity (LNCaP/AR [11]) | t1/2 [12] [min] | CLH [13] [µL/min/mg]
– | N#Cc1ccc(N2C(=O)C3(CCC3)N(c3ccc(O)cc3)C2=S)cc1C(F)(F)F | inactive | – | – | – | – | – | – | – | – | – | – | – | – | –
– | N#Cc1ncc(N2C(=O)C3(CCC3)N(c3ccc(OC4CCN(C(=O)O[C@H]5CCC[C@@]6(C5)OOC5(O6)C6CC7CC(C6)CC5C7)CC4)nc3)C2=S)cc1C(F)(F)F (some centres undefined) | – | 34.5 | 40.2 | – | – | – | – | – | – | – | – | – | – | –
– | N#Cc1ncc(N2C(=O)C3(CCC3)N(c3ccc(OC4CCN(C(=O)O[C@@H]5CCC[C@]6(C5)OOC5(O6)C6CC7CC(C6)CC5C7)CC4)nc3)C2=S)cc1C(F)(F)F (some centres undefined) | inactive | 48.2 | 28.8 | 158 | 641 | < 0.4 | Active | 30 | Active | Active | Active | – | – | –
– | N#Cc1ncc(N2C(=O)C3(CCC3)N(c3ccc(OC4CCNCC4)nc3)C2=S)cc1C(F)(F)F | inactive | – | – | – | – | – | – | – | – | – | – | – | – | –
808 | CNC(=O)c1ccc(N2C(=S)N(c3cnc(C#N)c(C(F)(F)F)c3)C(=O)C23CCC3)cc1F [APALUTAMIDE] | inactive | – | – | 4490 | 4330 | – | – | 240 | Active | – | Active | – | – | –
– | CN(CCN(C)C(=O)O[C@@H]1CCC[C@]2(C1)OOC1(O2)C2CC3CC(C2)CC1C3)C(=O)Oc1ccc(N2C(=S)N(c3ccc(C#N)c(C(F)(F)F)c3)C(=O)C23CCC3)cc1 (some centres undefined) | inactive | – | – | 81.1 | 346 | 2.3 | Active | 30 | Active | Active | Active | Dose-Dependent Effect | 53.4 | 25.9
